# Measured values of several laboratories.
# Each line is one published result; the experiments were not run side by side.
Structure (SMILES),sample,concentration,time,pH,Papp [×10⁻⁶ cm/s]
COc1ccc(Cn2c(-c3ccccc3)c(-c3ccccc3)c3c(=N)n(CC4CCOCC4)cnc32)cc1,PAMPA,50 µM,30 min,,1270
Cc1csc2c(=O)n(O)c(=O)[nH]c12,PAMPA,10 µM,5 h,,0.1
c1cncc(-c2cccc(Nc3nccc(NC4CCC4)n3)c2)c1,PAMPA,50 nM,30 min,,2050
c1ccc(-c2nc(N3CCC(c4ccccn4)C3)c3ccccc3n2)nc1 (stereo not shown),PAMPA,10 µM,3 h,pH 7.4,22.6
Cc1sc2c(=O)n(O)c(=O)[nH]c2c1C,PAMPA,10 µM,5 h,,0.5
CC(C)c1noc(C2CCN(c3ncnc(Nc4ccc(S(C)(=O)=O)cc4F)c3[N+](=O)[O-])CC2)n1,PAMPA-BBB,0.5 µM,4 h,pH 7.4,3.02
COc1cc(CN2CCc3c(cc(Cn4ccnc4C)cc3-c3cn(C)nc3C(F)(F)F)C2=O)cc(OC)c1,PAMPA,100 µM,5 h,pH 7.4,5.3
c1cncc(-c2cccc(Nc3nccc(NC4CCNCC4)n3)c2)c1,PAMPA,50 nM,30 min,,8.2
O=c1[nH]c2sc(-c3ccc(F)cc3)cc2c(=O)n1O,PAMPA,10 µM,5 h,,0.6
O=C(CNc1cccc(OC(F)(F)F)c1)NC12CC3CC(CC(C3)C1)C2,PAMPA,,16 h,,3.5
C[C@H](Nc1ccnc(Nc2cccc(-c3cccnc3)c2)n1)C(=O)O,PAMPA,50 nM,30 min,,9.7
O=C(O)c1ccc2c(c1)nc(NCc1ccccc1)c1ncccc12,PAMPA,,5 h,pH 7.4,6.53
CC(C)Nc1ccnc(Nc2cccc(-n3ccnc3)c2)n1,PAMPA,50 nM,30 min,,2070
Fc1cccc(F)c1-c1nc(N2CCC(c3ccccn3)C2)c2ccccc2n1 (stereo not shown),PAMPA,10 µM,3 h,pH 7.4,35.5
O=c1[nH]c2c(-c3ccccc3)csc2c(=O)n1O,PAMPA,10 µM,5 h,,1.5
Cn1nccc1-c1nc(N2CCC(c3ccccn3)C2)c2ccccc2n1 (stereo not shown),PAMPA,10 µM,3 h,pH 7.4,49.3
CC(C)Nc1ccnc(Nc2cccc(-c3ccccn3)c2)n1,PAMPA,50 nM,30 min,,2010
CC[C@@H](C)[C@@H]1NC(=O)[C@@H](Cc2ccccc2)OC(=O)CN(C)C(=O)[C@H]([C@H](C)CC)NC(=O)[C@@H](Cc2ccccc2)OC(=O)CN(C)C1=O,PAMPA,,,,28
c1ccc(-c2nc(N3CCOCC3)c3ccccc3n2)nc1,PAMPA,10 µM,3 h,pH 7.4,19.4
CNc1ccnc(Nc2cccc(-c3cccnc3)c2)n1,PAMPA,50 nM,30 min,,2250
C[C@@H](NC(=O)[C@@H](CC(=O)N1CCC(N2CCCCC2)CC1)N1C(=O)[C@@H](N2C(=O)OC[C@@H]2c2ccccc2)[C@H]1/C=C/c1cccc(I)c1)c1ccccc1,PAMPA-BBB,25 µg/mL,18 h,pH 7.4,2 to 4
COC(=O)[C@H](C)Nc1ccnc(Nc2cccc(-c3cccnc3)c2)n1,PAMPA,50 nM,30 min,,1910
O=c1[nH]c2scc(-c3ccccc3)c2c(=O)n1O,PAMPA,10 µM,5 h,,0.4
Cn1c(=O)c2c(ncn2C)n(C)c1=O,PAMPA,200 µM,5 h,,6.85
N#Cc1cccc(-c2nc(N3CCC(c4ccccn4)C3)c3ccccc3n2)c1 (stereo not shown),PAMPA,10 µM,3 h,pH 7.4,36.9
O=C(CCCN1CCC(O)(c2ccc(Cl)cc2)CC1)c1ccc(F)cc1,PAMPA-BBB,50 µM,16 h,pH 7.4,21.4
N=c1c2c(-c3ccccc3)c(-c3ccccc3)n(CCc3ccccc3)c2ncn1CC1CCOCC1,PAMPA,50 µM,30 min,,1230
CC(C)Nc1ccnc(Nc2cccc(-c3nccs3)c2)n1,PAMPA,50 nM,30 min,,1960
CN1CC(=O)O[C@H](Cc2ccccc2)C(=O)NCC(=O)N(C)CC(=O)O[C@H](Cc2ccccc2)C(=O)NCC1=O,PAMPA,,,,15
N=c1c2c(-c3ccccc3)cn(Cc3ccccc3)c2ncn1CCO,PAMPA,50 µM,30 min,,1270
c1ccc(-c2nc(N3CCC(c4ccccn4)C3)c3ccccc3n2)cc1 (stereo not shown),PAMPA,10 µM,3 h,pH 7.4,42.4
CC(=O)CC(c1ccccc1)c1c(O)c2ccccc2oc1=O (stereo not shown),PAMPA,10 µM,24 h,pH 7.4,1.5
O=c1[nH]c2scc(-c3ccc(Cl)cc3)c2c(=O)n1O,PAMPA,10 µM,5 h,,0.5
Cc1cccc(/C=C/[C@@H]2[C@H](N3C(=O)OC[C@@H]3c3ccccc3)C(=O)N2[C@H](CC(=O)N2CCC(N3CCCCC3)CC2)C(=O)N[C@H](C)c2ccccc2)c1,PAMPA-BBB,25 µg/mL,18 h,pH 7.4,> 4
Cc1sc2[nH]c(=O)n(O)c(=O)c2c1C,PAMPA,10 µM,5 h,,1
N=c1c2c(-c3ccccc3)c(-c3ccccc3)n(Cc3ccc(OC(F)(F)F)cc3)c2ncn1[C@H]1CC[C@@H](O)CC1,PAMPA,50 µM,30 min,,1250
c1ccc(-c2nc(NCc3ccco3)c3ccccc3n2)nc1,PAMPA,10 µM,3 h,pH 7.4,22.8
CO[C@H]1CNC[C@@H](OCC2CCC(F)(F)CC2)[C@@H]1Nc1ncc(-c2cncc(C)c2)c2cc(C)c(=O)[nH]c12,PAMPA,,,pH 7.4,19
CC(C)NCC(O)COc1cccc2ccccc12 (stereo not shown),PAMPA-BBB,50 µM,16 h,pH 7.4,22.4
N=c1c2c(-c3ccccc3)c(-c3ccccc3)n(Cc3ccccc3)c2ncn1[C@H]1CC[C@H](O)CC1,PAMPA,50 µM,30 min,,> 1000
c1ccc(CN2CCN(c3nc(-c4ccccn4)nc4ccccc34)CC2)cc1,PAMPA,10 µM,3 h,pH 7.4,32.8
COc1ccc(CCn2cnc3c(c(-c4ccccc4)c(-c4ccccc4)n3Cc3ccccc3)c2=N)cc1OC,PAMPA,50 µM,30 min,,1200
CCN1CC(=O)NC(CC(C)C)C(=O)N(C)C(C)C(=O)NC(CC(C)C)C(=O)N2CCCC2C(=O)N(CC2CCCCC2)CC(=O)NC(CC(C)C)C(=O)N(C)C(C)C(=O)NC(Cc2ccccc2)C(=O)N2CCCC2C1=O (stereo not shown),PAMPA,,,,18
